The text below walks through data of ChEMBL document CHEMBL3826895, “Pterin-sulfa conjugates as dihydropteroate synthase inhibitors and antibacterial agents” (Bioorg Med Chem Lett, 2016).

≈ marks a conversion by molar mass, not a printed value.

Experiment [1] has as its system Escherichia coli. In words: Antibacterial activity against Escherichia coli K-12 in M9 minimal media in presence of methionine by turbidometric method. It counts as functional.
In experiment [2] the test system is Escherichia coli. In words: Antibacterial activity against Escherichia coli K-12 in M9 minimal media in presence of folate precursor PABA by turbidometric method. The class given is functional.
Experiment [3] has as its system Escherichia coli. In words: Antibacterial activity against Escherichia coli K-12 in M9 minimal media by turbidometric method. It counts as functional.
In experiment [4] the target is T1, Dihydropteroate synthase (Bacillus anthracis, UniProt Q81VW8).
T1 sequence (Q81VW8 whole entry): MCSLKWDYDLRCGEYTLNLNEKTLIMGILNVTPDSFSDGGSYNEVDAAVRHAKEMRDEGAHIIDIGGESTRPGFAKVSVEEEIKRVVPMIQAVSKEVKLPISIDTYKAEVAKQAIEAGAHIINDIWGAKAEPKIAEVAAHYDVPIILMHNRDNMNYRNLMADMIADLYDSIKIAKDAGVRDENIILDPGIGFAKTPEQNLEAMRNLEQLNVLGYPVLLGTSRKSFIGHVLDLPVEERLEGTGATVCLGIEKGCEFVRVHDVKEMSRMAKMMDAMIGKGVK
Kind of experiment: Inhibition of fluorescein-labeled probe binding to Bacillus anthracis N-terminal His-tagged DHPS incubated for 1 hr in presence of sodium pyrophosphate by fluorescence polarization assay. In outline:
(§1)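 Competition binding of test compounds against a probe on B. anthracis DHPS, read by fluorescence polarization as displacement of the probe; run without added pyrophosphate or with 2 mM sodium pyrophosphate, the DHPS reaction byproduct, to confirm site-specific binding; IC50 values derived from probe displacement.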

Experiment [5] has as its target T1, Dihydropteroate synthase. In words: Inhibition of fluorescein-labeled probe binding to Bacillus anthracis N-terminal His-tagged DHPS incubated for 1 hr by fluorescence polarization assay. In outline: as §1

A word on the MIC: it is the smallest concentration in the dilution series that meets the test's criterion for growth inhibition. Consider `CC(=O)Nc1nc2ncc(CNc3ccc(S(=O)(=O)Nc4onc(C)c4C)cc3)nc2c(=O)[nH]1`, for which the values for the MIC with Escherichia coli [1], with Escherichia coli [2] and in the experiment with Escherichia coli [3] were 5.9 µM, 249 µM and 1.5 µM (≈ 0.727 µg/mL), respectively.

With `CC(=O)Nc1nc2ncc(CNc3ccc(S(=O)(=O)NC(C)=O)cc3)nc2c(=O)[nH]1`, the MIC was 58 µM in the experiment on Escherichia coli [1], > 934 µM in the experiment on Escherichia coli [2] and 22 µM (≈ 9.49 µg/mL) against Escherichia coli [3].

Take `CC(=O)Nc1nc2ncc(CNc3ccc(S(=O)(=O)c4ccc(N)cc4)cc3)nc2c(=O)[nH]1`: the MIC is 50 µM with Escherichia coli [1], > 934 µM in the experiment on Escherichia coli [2] and 25 µM (≈ 11.6 µg/mL) against Escherichia coli [3].

One may read the IC50 as the concentration at which inhibition is half-maximal. In the case of `Cc1cc(NS(=O)(=O)c2ccc(NCc3cnc4nc(N)[nH]c(=O)c4n3)cc2)no1`, the IC50 at Dihydropteroate synthase [4] was 3.4 µM; at Dihydropteroate synthase [5], 20.6 µM. The figures for the MIC in the experiment on Escherichia coli [1], in the experiment on Escherichia coli [2] and with Escherichia coli [3] were 29 µM, 467 µM and 10.9 µM (≈ 4.67 µg/mL), respectively.

Consider `COc1ncnc(NS(=O)(=O)c2ccc(NCc3cnc4nc(NC(C)=O)[nH]c(=O)c4n3)cc2)c1OC`, for which the MIC in the experiment with Escherichia coli [1] was 10.1 µM; in the experiment with Escherichia coli [2], > 644 µM; with Escherichia coli [3], 3.8 µM (≈ 2 µg/mL).

Take `COc1ncnc(NS(=O)(=O)c2ccc(NCc3cnc4nc(N)[nH]c(=O)c4n3)cc2)c1OC`: the IC50 at Dihydropteroate synthase [4] stood at 11.5 µM; at Dihydropteroate synthase [5], 15.2 µM. Further, the MIC in the experiment with Escherichia coli [1] was 172 µM; in the experiment on Escherichia coli [2] it was > 412 µM; against Escherichia coli [3] it was 34.3 µM (≈ 16.7 µg/mL).

Take `CC(=O)Nc1nc2ncc(CNc3ccc(S(=O)(=O)Nc4ccccn4)cc3)nc2c(=O)[nH]1`: the minimum inhibitory concentration (MIC) with Escherichia coli [1] is 6.3 µM; with Escherichia coli [2], 669 µM; against Escherichia coli [3] it was 2.7 µM (≈ 1.26 µg/mL).

Regarding `CC(=O)Nc1nc2ncc(CNc3ccc(S(=O)(=O)Nc4cc(C)on4)cc3)nc2c(=O)[nH]1`, the figures for the MIC in the experiment with Escherichia coli [1], in the experiment on Escherichia coli [2] and in the experiment with Escherichia coli [3] were 1.5 µM, 263 µM and 0.8 µM (≈ 0.376 µg/mL), respectively.

In the case of `COc1cc(NS(=O)(=O)c2ccc(NCc3cnc4nc(N)[nH]c(=O)c4n3)cc2)nc(OC)n1`, the IC50 was determined as 1.9 µM at Dihydropteroate synthase [4] and 26.8 µM at Dihydropteroate synthase [5]. The MIC with Escherichia coli [1] was 86 µM; in the experiment with Escherichia coli [2], > 412 µM; against Escherichia coli [3] it was 17.2 µM (≈ 8.35 µg/mL).

As for `Nc1nc2ncc(CNc3ccc(S(=O)(=O)Nc4ncccn4)cc3)nc2c(=O)[nH]1`, the IC50 on Dihydropteroate synthase [4] was found to be 9.4 µM; on Dihydropteroate synthase [5], 19.3 µM. Further, the figures for the MIC with Escherichia coli [1], with Escherichia coli [2] and against Escherichia coli [3] were 78 µM, > 470 µM and 17.1 µM (≈ 7.27 µg/mL), respectively.

In the case of `Nc1ccc(S(=O)(=O)c2ccc(NCc3cnc4nc(N)[nH]c(=O)c4n3)cc2)cc1`, the IC50 on Dihydropteroate synthase [4] worked out at 11.3 µM; on Dihydropteroate synthase [5], 17.8 µM. Moreover, the MIC turned out to be 236 µM in the experiment with Escherichia coli [1], 236 µM in the experiment on Escherichia coli [2] and 197 µM (≈ 83.4 µg/mL) with Escherichia coli [3].

With `Nc1nc2ncc(CNc3ccc(S(=O)(=O)Nc4ccccn4)cc3)nc2c(=O)[nH]1`, the IC50 at Dihydropteroate synthase [4] was 2.5 µM; at Dihydropteroate synthase [5], > 62.5 µM. The values for the MIC in the experiment on Escherichia coli [1], in the experiment with Escherichia coli [2] and against Escherichia coli [3] were 98 µM, > 471 µM and 29.5 µM (≈ 12.5 µg/mL), respectively.

Take `CC(=O)Nc1nc2ncc(CNc3ccc(S(=O)(=O)Nc4ncccn4)cc3)nc2c(=O)[nH]1`: the MIC in the experiment on Escherichia coli [1] amounted to 6.2 µM; with Escherichia coli [2], 666 µM; with Escherichia coli [3], 1.6 µM (≈ 0.748 µg/mL).

Turning to `COc1cc(NS(=O)(=O)c2ccc(NCc3cnc4nc(NC(C)=O)[nH]c(=O)c4n3)cc2)nc(OC)n1`, the MIC in the experiment with Escherichia coli [1] amounted to 3.4 µM; with Escherichia coli [2], 537 µM; against Escherichia coli [3], 1.6 µM (≈ 0.844 µg/mL).

`Cc1noc(NS(=O)(=O)c2ccc(NCc3cnc4nc(N)[nH]c(=O)c4n3)cc2)c1C`: the values for the IC50 at Dihydropteroate synthase [4] and at Dihydropteroate synthase [5] were 8.1 µM and 22.5 µM, respectively. The figures for the MIC in the experiment on Escherichia coli [1], with Escherichia coli [2] and in the experiment with Escherichia coli [3] were 47 µM, > 412 µM and 28.3 µM (≈ 12.5 µg/mL), respectively.

Take `CC(=O)NS(=O)(=O)c1ccc(NCc2cnc3nc(N)[nH]c(=O)c3n2)cc1`: the values for the IC50 on Dihydropteroate synthase [4] and on Dihydropteroate synthase [5] were 17.1 µM and 18.6 µM, respectively. In addition, the values for the MIC with Escherichia coli [1], in the experiment with Escherichia coli [2] and in the experiment on Escherichia coli [3] were > 200 µM, > 514 µM and 136 µM (≈ 53 µg/mL), respectively.

Consider `CC1(C)S[C@@H]2[C@H](NC(=O)[C@H](N)c3ccccc3)C(=O)N2[C@H]1C(=O)O` [AMPICILLIN], for which the MIC in the experiment on Escherichia coli [1] was determined as 2.1 µM; in the experiment on Escherichia coli [2] it was 2 µM; against Escherichia coli [3] it was 1.58 µM (≈ 0.552 µg/mL).

As to `O=C(N[C@H](CO)[C@H](O)c1ccc([N+](=O)[O-])cc1)C(Cl)Cl` [CHLORAMPHENICOL], the MIC with Escherichia coli [1] is 9.7 µM; in the experiment with Escherichia coli [2], 9.7 µM; in the experiment on Escherichia coli [3], 8.5 µM (≈ 2.75 µg/mL).

With `COc1cc(Cc2cnc(N)nc2N)cc(OC)c1OC` [TRIMETHOPRIM], the values for the MIC in the experiment with Escherichia coli [1], in the experiment on Escherichia coli [2] and against Escherichia coli [3] were 0.7 µM, 1.4 µM and 1.7 µM (≈ 0.494 µg/mL), respectively.
